# Laboratory results taken from article PMC9290503 (British Journal of Clinical Pharmacology, 2021).
# Assays:
# [1] = Safety and tolerability, Study 1003; type: in vivo, human
# In short: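 Healthy women received placebo or test compound once daily for 10 days (20–160 mg, double-blind), including one 20 mg cohort of four Japanese women. Monitored AEs, physical and neurological exams, vital signs, flagged clinical labs, pregnancy and 12-lead ECG. TEAEs counted from first dose to 30 days after the last dose. Follow-up to day 70 (±2).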
# human LSD1 = settings: targets the catalytic FAD in the LSD1 active site; no reference given; cited from earlier work
# [2] = tested on: mouse model of Kabuki syndrome; settings: ref [7], cited from earlier work
# [3] = 20 mg q.d. 10 days, Japanese (n = 3)
# [4] = 20 mg q.d. 10 days, non‐Japanese (n = 6)
# [5] = 60 mg q.d. 10 days, non‐Japanese (n = 6)
# [6] = 160 mg q.d. 10 days, non‐Japanese (n = 3)
# [7] = MRD, TAK‐418 all participants (n = 18)
smiles,measurement,setting,value
Cl.O=C(NC1CCOCC1)c1csc([C@@H]2C[C@H]2NCC2CC2)c1 [TAK‐418],Participants with any TEAE,[1]; [3],1 (33.3) Number (%) of participants
same,TEAE Arthropod bite,[1]; [3],0 Number (%) of participants
same,TEAE Constipation,[1]; [3],0 Number (%) of participants
same,TEAE Decreased appetite,[1]; [3],0 Number (%) of participants
same,TEAE Diarrhoea,[1]; [3],0 Number (%) of participants
same,TEAE Dizziness,[1]; [3],0 Number (%) of participants
same,TEAE Dry mouth,[1]; [3],0 Number (%) of participants
same,TEAE Headache,[1]; [3],0 Number (%) of participants
same,TEAE Myalgia,[1]; [3],0 Number (%) of participants
same,TEAE Nausea,[1]; [3],0 Number (%) of participants
same,TEAE Somnolence,[1]; [3],0 Number (%) of participants
same,TEAE Vomiting,[1]; [3],0 Number (%) of participants
same,Participants with any TEAE,[1]; [4],5 (83.3) Number (%) of participants
same,TEAE Arthropod bite,[1]; [4],1 (16.7) Number (%) of participants
same,TEAE Constipation,[1]; [4],0 Number (%) of participants
same,TEAE Decreased appetite,[1]; [4],2 (33.3) Number (%) of participants
same,TEAE Diarrhoea,[1]; [4],0 Number (%) of participants
same,TEAE Dizziness,[1]; [4],1 (16.7) Number (%) of participants
same,TEAE Dry mouth,[1]; [4],0 Number (%) of participants
same,TEAE Headache,[1]; [4],4 (66.7) Number (%) of participants
same,TEAE Myalgia,[1]; [4],0 Number (%) of participants
same,TEAE Nausea,[1]; [4],0 Number (%) of participants
same,TEAE Somnolence,[1]; [4],2 (33.3) Number (%) of participants
same,TEAE Vomiting,[1]; [4],0 Number (%) of participants
same,Participants with any TEAE,[1]; [5],6 (100.0) Number (%) of participants
same,TEAE Arthropod bite,[1]; [5],1 (16.7) Number (%) of participants
same,TEAE Decreased appetite,[1]; [5],1 (16.7) Number (%) of participants
same,TEAE Diarrhoea,[1]; [5],1 (16.7) Number (%) of participants
same,TEAE Dizziness,[1]; [5],1 (16.7) Number (%) of participants
same,TEAE Dry mouth,[1]; [5],1 (16.7) Number (%) of participants
same,TEAE Headache,[1]; [5],5 (83.3) Number (%) of participants
same,TEAE Myalgia,[1]; [5],2 (33.3) Number (%) of participants
same,TEAE Nausea,[1]; [5],4 (66.7) Number (%) of participants
same,TEAE Somnolence,[1]; [5],1 (16.7) Number (%) of participants
same,TEAE Vomiting,[1]; [5],3 (50.0) Number (%) of participants
same,Participants with any TEAE,[1]; [6],3 (100.0) Number (%) of participants
same,TEAE Arthropod bite,[1]; [6],0 Number (%) of participants
same,TEAE Constipation,[1]; [6],0 Number (%) of participants
same,TEAE Decreased appetite,[1]; [6],0 Number (%) of participants
same,TEAE Diarrhoea,[1]; [6],2 (66.7) Number (%) of participants
same,TEAE Dizziness,[1]; [6],0 Number (%) of participants
same,TEAE Dry mouth,[1]; [6],2 (66.7) Number (%) of participants
same,TEAE Headache,[1]; [6],0 Number (%) of participants
same,TEAE Myalgia,[1]; [6],0 Number (%) of participants
same,TEAE Nausea,[1]; [6],0 Number (%) of participants
same,TEAE Somnolence,[1]; [6],0 Number (%) of participants
same,TEAE Vomiting,[1]; [6],0 Number (%) of participants
same,laboratory test parameters,[1]; MRD cohorts,No notably abnormal laboratory test parameters
same,participants experiencing TEAEs,"[1]; MRD cohorts (20, 60 or 160 mg q.d.), 15 participants",83%
same,treatment‐related headache,"[1]; MRD cohorts, five individuals",28%
same,participants with moderate TEAEs,"[1]; MRD cohorts, five participants",28%
same,decreased appetite,"[1]; MRD cohorts, n = 3",17%
same,diarrhoea,"[1]; MRD cohorts, n = 3",17%
same,dry mouth,"[1]; MRD cohorts, n = 3",17%
same,somnolence,"[1]; MRD cohorts, n = 3",17%
same,vomiting,"[1]; MRD cohorts, n = 3",17%
same,nausea,"[1]; MRD cohorts, n = 4",22%
same,headache,"[1]; MRD cohorts, n = 9",50%
same,participants with mild TEAEs,"[1]; MRD cohorts, nine participants",50%
same,participants with severe TEAEs,"[1]; MRD cohorts, one participant (headache, 60 mg)",6%
same,treatment‐related dry mouth,"[1]; MRD cohorts, three individuals",17%
same,participants with treatment‐related TEAEs,"[1]; MRD cohorts, twelve participants, all mild",67%
same,Participants with any TEAE,[1]; [7],15 (83.3) Number (%) of participants
same,TEAE Arthropod bite,[1]; [7],2 (11.1) Number (%) of participants
same,TEAE Constipation,[1]; [7],2 (11.1) Number (%) of participants
same,TEAE Decreased appetite,[1]; [7],3 (16.7) Number (%) of participants
same,TEAE Diarrhoea,[1]; [7],3 (16.7) Number (%) of participants
same,TEAE Dizziness,[1]; [7],2 (11.1) Number (%) of participants
same,TEAE Dry mouth,[1]; [7],3 (16.7) Number (%) of participants
same,TEAE Headache,[1]; [7],9 (50.0) Number (%) of participants
same,TEAE Myalgia,[1]; [7],2 (11.1) Number (%) of participants
same,TEAE Nausea,[1]; [7],4 (22.2) Number (%) of participants
same,TEAE Somnolence,[1]; [7],3 (16.7) Number (%) of participants
same,TEAE Vomiting,[1]; [7],3 (16.7) Number (%) of participants
same,treatment‐related TEAEs,[1]; SRD 120/160 mg cohort,"Two participants had TEAEs considered to be related to treatment, which were mild in intensity"
same,dizziness,"[1]; SRD 120/160 mg cohort, n = 2",25%
same,headache,"[1]; SRD 120/160 mg cohort, n = 2",25%
same,participants with moderate TEAEs,"[1]; SRD 120/160 mg cohort, one person",13%
same,participants with mild TEAEs,"[1]; SRD 120/160 mg cohort, three women",38%
same,gamma glutamyl transferase level reached,"[1]; SRD cohort, 160 mg, Day 30, one participant (13%), more than three times the upper limit of normal",315 U/L
same,"SAEs, suicidal ideation/behaviour, deaths",[1]; Study 1003,"no SAEs, suicidal ideation/behaviour or deaths were reported"
same,thrombocytopenia AEs,[1]; current study,no thrombocytopenia AEs were observed
same,tolerability,[1]; daily dosing up to 160 mg,well tolerated
same,Japanese participants experiencing TEAEs,[1]; with TAK‐418 20 mg,33.3%
same,non‐Japanese participants experiencing TEAEs,[1]; with TAK‐418 20 mg,83%
same,inhibition of LSD1 activity,human LSD1,irreversibly inhibits the activity of human LSD1
same,visuospatial learning and memory defects,"[2]; after 2 weeks of treatment, compared with vehicle control",visuospatial learning and memory defects were rescued
same,H3K4 histone modification defects,[2]; mouse model of Kabuki syndrome,rescued H3K4 histone modification defects
same,adult neurogenesis in the hippocampus,[2]; mouse model of Kabuki syndrome,dose‐dependently normalized adult neurogenesis in the hippocampus
